Data taken from ChEMBL document CHEMBL1138340, “Cannabilactones: a novel class of CB2 selective agonists with peripheral analgesic activity” (J Med Chem, 2007).
Activity calls are given as the source filed them.

Experiments:
[1] = Selectivity of mouse CB2 receptor over rat CB1 receptor
In short: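 Ratio of Ki values from [3H]CP55,940 displacement using rat brain synaptosomal membranes (CB1) and mouse spleen membranes (CB2). Both incubated 1 h at 30 °C in TME with 0.1% BSA. IC50 from three independent experiments converted to Ki by Cheng–Prusoff.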

Cannabinoid receptor 1 = Cannabinoid receptor 1 (Rattus norvegicus, UniProt P20272); assay: Displacement of [3H]CP-55940 from CB1 receptor in rat brain synaptosomes; format: subcellular
Chain of Cannabinoid receptor 1 (P20272 whole entry): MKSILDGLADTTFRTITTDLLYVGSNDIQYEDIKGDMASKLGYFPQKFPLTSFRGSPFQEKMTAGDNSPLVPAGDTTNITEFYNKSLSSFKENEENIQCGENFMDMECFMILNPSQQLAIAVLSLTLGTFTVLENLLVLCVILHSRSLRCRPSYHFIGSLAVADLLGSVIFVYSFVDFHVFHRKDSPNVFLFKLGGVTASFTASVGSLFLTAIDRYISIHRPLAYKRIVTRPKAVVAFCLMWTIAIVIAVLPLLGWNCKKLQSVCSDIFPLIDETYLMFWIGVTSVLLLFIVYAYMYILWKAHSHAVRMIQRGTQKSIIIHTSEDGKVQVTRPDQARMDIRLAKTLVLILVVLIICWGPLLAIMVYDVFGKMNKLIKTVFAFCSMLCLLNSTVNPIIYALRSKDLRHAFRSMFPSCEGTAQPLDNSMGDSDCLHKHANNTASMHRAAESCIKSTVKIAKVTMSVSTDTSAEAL
In short: (§1)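 Test ligand at eight concentrations in DMSO. Incubation 1 h at 30 °C in TME buffer (25 mM Tris, 5 mM MgCl2, 1 mM EDTA) with 0.1% BSA. Nonspecific binding defined with 200 nM CP55,940. Bound ligand separated by rapid filtration and read by scintillation counting. Data from three independent experiments fitted by four-parameter logistic to give IC50, converted to Ki by Cheng–Prusoff.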

Cannabinoid receptor 2 = Cannabinoid receptor 2 (Mus musculus, UniProt P47936); assay: Displacement of [3H]CP-55940 from CB2 receptor in mouse spleen membranes; format: cell membranes, Membrane
Chain of Cannabinoid receptor 2 (P47936 whole entry): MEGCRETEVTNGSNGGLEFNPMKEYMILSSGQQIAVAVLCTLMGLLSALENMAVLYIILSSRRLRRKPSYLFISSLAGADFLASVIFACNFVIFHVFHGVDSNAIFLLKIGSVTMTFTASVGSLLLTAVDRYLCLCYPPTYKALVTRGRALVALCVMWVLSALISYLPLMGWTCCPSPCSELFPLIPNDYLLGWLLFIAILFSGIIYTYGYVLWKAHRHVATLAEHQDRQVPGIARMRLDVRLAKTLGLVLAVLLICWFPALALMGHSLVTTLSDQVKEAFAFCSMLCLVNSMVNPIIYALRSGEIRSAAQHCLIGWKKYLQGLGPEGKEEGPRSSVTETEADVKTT
In short: as §1, with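 “Competitive displacement of [3H]CP55,940 (3.08 nM) from rat forebrain synaptosomal membranes (CB1) or frozen mouse spleen membranes (CB2), 40–50 µg protein. Test” for “Test”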

[2] = target: Cannabinoid receptor 2 (Mus musculus) (UniProt P47936); assay: Agonist activity at CB2 receptor in mouse spleen membranes at 1 uM after 2 hrs by [35S]GTP-gamma-S binding assay; format: functional, cell membranes; details: Membrane
Chain of Cannabinoid receptor 2 (Mus musculus) (P47936 whole entry): as above
In short: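 Mouse spleen lysed in a cell disruption bomb, centrifuged at 1000 g then 175000 g, and resuspended in TME with 0.1% BSA. Membranes (24–40 µg) incubated 2 h at 30 °C with test compound at 1 µM, 30 µM GDP and 0.05 nM [35S]GTPγS. Nonspecific binding defined with 10 µM unlabeled GTPγS. Bound label measured after GF/B filtration by scintillation counting. Reported with standard deviations.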

Rattus norvegicus [3] = assay: Antinociceptive activity in sc dosed Sprague-Dawley rat assessed as paw withdrawal latency to radiant heat after 20 mins; format: functional
In short: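 Male Sprague–Dawley rats, 200–300 g. Drug in DMSO, 50 µL, injected subcutaneously into the plantar hindpaw 20 min before testing. […] A50 (dose giving 50% MPE) taken from dose–response curves by Tallarida–Murray. n=6 per group, mean ± SEM.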

[4] = target: Cannabinoid receptor 2 (Mus musculus) (UniProt P47936); assay: Agonist activity at CB2 receptor in mouse spleen membranes assessed as inhibition of forskolin-stimulated cAMP production; format: functional, cell membranes; details: Membrane
Rattus norvegicus [5] = assay: Neurotoxicity in Sprague-Dawley rat assessed as ambulation on rotarod apparatus at 3.3 mg/kg, ip after 15 mins; format: toxicity, organism-based; parameters: dose 3.3 mg/kg, route intraperitoneal; details: in vivo, 0.25 h
In short: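 Rats trained to stay 180 s on a rotarod at 10 rpm. Drug given i.p. at 3.3 mg/kg. Time to fall recorded 15 min after dosing, with a 180 s cutoff; comparison is to vehicle baseline.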

Compound | Ratio Ki [1] | Ki (Cannabinoid receptor 1) [nM] | Ki (Cannabinoid receptor 2) [nM] | Activity [2] [%] | A50 (Rattus norvegicus [3]) [mg/kg] | Activity [4] | Activity (Rattus norvegicus [5])
CCCCCCC(C)(C)c1cc(O)c2c(c1)OC(C)(C)c1ccc(OC)cc1-2 | 0.92 | 5.4 | 5.9 | 42 |  |  | 
Cc1c(C(=O)c2cccc3ccccc23)c2cccc3c2n1[C@H](CN1CCOCC1)CO3 |  |  |  | 56 |  |  | 
CCCCCCC(C)(C)c1cc(O)c2c(c1)OC(C)(C)c1ccc(O)cc1-2 | 0.54 |  | 4.8 |  |  |  | 
CCCCCCC(C)(C)c1cc(O)c2c(c1)oc(=O)c1ccc(OC)cc12 | 54 | 360 | 6.7 | 50 | 1.6 | Active | 
CCCCCCC(C)(C)c1cc(O)c2c(c1)oc(=O)c1ccc(O)cc12 | 490 | 400 | 0.82 | 55 | 4.5 | Active | Non-toxic
CCCCCCC(C)(C)c1cc(O)c2c(c1)OC(C)(C)c1ccc(C)cc1-2 | 0.86 | 0.95 | 1.1 |  |  |  | 
CCCCCCC(C)(C)c1cc(O)c2c(c1)oc(=O)c1ccc(C)cc12 |  | 39 | 3.1 |  |  |  | 
